AGP1-GFP MLPCN – alters AGP1-GFP fluorescence in TOR pathway yeast screen; 0.02% of 320,000 active; GFP response vs DMSO, % at 10 µM; S. cerevisiae AGP1-GFP multiplex flow cytometry, 3 h; GFP as percent of DMSO wells;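 active = GFP response relative to DMSO above a set limit, near screen average plus 3 SD, cut at about 150% in these data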;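 note: median GFP channel fluorescence of the gated AGP1 strain per well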
CIT2 TOR yeast – alters CIT2-GFP fluorescence in TOR pathway yeast screen | 0.065% of 320,000 active | GFP response vs DMSO, % at 10 µM | S. cerevisiae CIT2-GFP strain, flow cytometry, 3 h; 100 means same as DMSO wells;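 active = GFP response relative to DMSO above a set limit, near the screen mean plus 3 SD, cut at about 150% in these data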;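 note: ratio of well median GFP fluorescence to mean of DMSO wells on the plate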
T cell modulator – modulates CD8 T cell binding to vesicles; AID 2052; 0.068% of 330,000 active; 2C CD8+ T cell-vesicle binding, flow cytometry; stronger effect = lower value; response (vesicle binding), % at 7 µM;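 active = response, share of CD8 T cells binding vesicles, and their 90th percentile fluorescence all below set limits, cut at about 80% in these data, passing the limit was not always enough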;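 note: values below 100% mean blocked vesicle binding to the CD8+ T cells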
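Incubation: binding step 1.5 h, 37 °C, antibody labelling 20 min, ice; system: murine 2C transgenic CD8+ T lymphocytes; technique: cytometric PE anti-B7-1 and Alexa647 anti-CD8 signals after 1% paraformaldehyde fixation; also added: QL9-charged Drosophila Ld/ICAM-1/B7-1 vesicles; control set: naked versus QL9-loaded vesicles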
LAP4-GFP MLPCN – alters LAP4-GFP fluorescence in TOR pathway yeast screen; S. cerevisiae LAP4-GFP multiplex, flow cytometry GFP, 3 h; median GFP as percent of DMSO wells; GFP response vs DMSO, % at 10 µM; 0.34% of 320,000 active;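 active = GFP response vs DMSO above a set limit, about the screen mean plus 3 SD, cut at about 150% in these data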
MEP2-GFP yeast – alters MEP2-GFP fluorescence in TOR pathway yeast screen; AID 2016; GFP response vs DMSO, % at 10 µM; S. cerevisiae MEP2-GFP strain, flow cytometry GFP, 3 h; 100% = DMSO control level; 0.51% of 330,000 active;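 active = GFP response versus DMSO above a set limit, roughly screen mean plus 3 SD, cut at about 180% in these data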;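 note: median GFP fluorescence of the barcode-gated MEP2-GFP cells per well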
RPL19A TOR yeast – yeast TOR pathway RPL19A-GFP modulation; S. cerevisiae RPL19A-GFP strain, flow cytometry, 3 h; stronger effect = lower value; percent response vs DMSO, % at 10 µM; 0.3% of 330,000 active;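 active = percent response vs DMSO below 50%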;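 note: median channel GFP fluorescence of the barcoded RPL19A-GFP strain; ratio of sample median GFP to plate DMSO average so 100% = DMSO; lower means less RPL19A-GFP as with rapamycin TOR inhibition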
LAP4 cherry2 – reconfirmed LAP4-GFP TOR pathway modulator in yeast | shares compounds with LAP4-GFP MLPCN | S. cerevisiae LAP4-GFP strain, flow cytometry GFP, 3 h | GFP response vs DMSO, % at 10 µM | 20% of 590 active | AID 2621;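 active = GFP signal as percent of the solvent control above about 150%, meaning raised reporter expression, limit read from the data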;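 note: ratio of well median GFP fluorescence to plate DMSO mean so 100% = DMSO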
MEP2 cherry2 – second confirmation of modulators of TOR reporter MEP2-GFP in yeast. shares compounds with LAP4-GFP MLPCN. S. cerevisiae MEP2-GFP strain, flow cytometry GFP, 3 h. GFP response vs DMSO, % at 10 µM. 10% of 590 active;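 active = GFP signal above 150% of the solvent control wells, that is a rise of more than half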;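 note: median channel GFP fluorescence of all gated yeast cells per well; ratio of median GFP to plate DMSO average so 100% = DMSO level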
RPL19A GFP CP2 – reconfirmed modulator of RPL19A-GFP TOR reporter in yeast. shares compounds with LAP4-GFP MLPCN. S. cerevisiae RPL19A-GFP strain, flow cytometry GFP, 3 h; stronger effect = lower value; 100% means same as DMSO wells. GFP response vs DMSO, % at 10 µM. 3% of 590 active. AID 2623;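 active = under 65% GFP response relative to DMSO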;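 note: median GFP channel fluorescence per well over the all cells gate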
CIT2-GFP pick2 – second confirmation of modulators of TOR reporter CIT2-GFP in yeast; S. cerevisiae CIT2-GFP strain, flow cytometry GFP, 3 h; DMSO control wells read 100%; GFP response vs DMSO, % at 10 µM; shares compounds with LAP4-GFP MLPCN; AID 2624; 8% of 590 active;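 active = GFP response vs DMSO above about 150%, limit read from the data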;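 note: median green fluorescence per well over all gated yeast cells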
AGP1-GFP pick2 – yeast AGP1-GFP TOR reporter modulation, second cherry pick. percent response vs DMSO, % at 10 µM. S. cerevisiae AGP1-GFP strain, flow cytometry GFP, 3 h. 590 tested, under 10 active. shares compounds with LAP4-GFP MLPCN;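 active = over 150 percent of DMSO response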;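 note: median GFP channel fluorescence over all cells without mother daughter split; sample median GFP divided by mean DMSO control so 100% equals DMSO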
s288c autofluor – compound is autofluorescent in yeast s288c cells. shares compounds with LAP4-GFP MLPCN. S. cerevisiae s288c, 520 nm autofluorescence, flow cytometry, 3 h; stronger effect = higher value; zero means same as solvent-only cells. fluorescence change (kMESF span) at 33 µM. 610 tested, under 10 active. AID 2757;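 active = fluorescence span over the dose series, or activity score, above about 33, limit read from the data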
* marks the source's active call; other numbers are inactive results; i = inactive; nt = not tested or not shown. This is a sample that favours compounds with a hit; in the whole collection about 0.96% have one here.

SMILES	AGP1-GFP MLPCN	CIT2 TOR yeast	T cell modulator	LAP4-GFP MLPCN	MEP2-GFP yeast	RPL19A TOR yeast	LAP4 cherry2	MEP2 cherry2	RPL19A GFP CP2	CIT2-GFP pick2	AGP1-GFP pick2	s288c autofluor
CN1CCN(C(CNC(=O)C(=O)NC2CCCC2)c2ccc(F)cc2)CC1 (configuration not stated)	106	102	426	117	115	92	nt	nt	nt	nt	nt	nt
O=C(NNC(=O)c1sccc1-n1cccc1)c1cccc(Cl)c1	100	88	175	203*	89	82	94	96	101	107	95	nt
CC(C)N(C(=O)COC(=O)c1ccc(Cl)c(S(N)(=O)=O)c1)C(C)C	113	82	650	174*	105	82	102	105	102	98	103	nt
COc1ccc(N2CCN(C(=O)c3ccc(Br)cc3)CC2)c([N+](=O)[O-])c1	122	72	252	199*	99	90	nt	nt	nt	nt	nt	2.3
Cc1c(C)c2cccnc2c2ncccc12	69	80	338	183*	89	90	118	133	97	117	99	nt
Cn1c(SCc2ccccc2)nnc1-c1ccc2nonc2c1	97	83	i	105	88	97	nt	nt	nt	nt	nt	nt
Cc1cc(=O)n2nc(-c3ccccc3)sc2n1	95	108	438	99	94	100	nt	nt	nt	nt	nt	nt
COc1ccc(-c2cc(C(F)(F)F)nc(S(C)(=O)=O)n2)cc1	114	84	546	155*	146	97	nt	nt	nt	nt	nt	0.62
CC1=CC(=O)c2c(O)ccc(O)c2C1=O	101	100	195	195*	139	96	196*	276*	103	132	97	nt
CC(C)c1cc(-c2cc(C(=O)NCc3ccccc3)on2)nc(NCC2CC2)n1	80	63	526	144	92	91	117	103	96	109	100	nt
CCN1CCN(C(CNS(=O)(=O)c2ccc(F)cc2)c2cccnc2)CC1 (configuration not stated)	104	154*	142	96	108	99	97	98	98	108	100	nt
CCc1ccc(C(=O)/C=C/c2ccc([N+](=O)[O-])o2)cc1	78	155*	844	215*	185*	99	nt	nt	nt	nt	nt	4.2
CCCCn1c(N)c(N(CCOC)C(=O)CCNC(=O)c2ccc(Br)cc2)c(=O)[nH]c1=O	106	103	497	112	120	96	nt	nt	nt	nt	nt	nt
Cc1cccc(OCC(=O)NCC(=O)N/N=C/c2cc(Br)cc(Br)c2O)c1	86	90	219	87	96	92	nt	nt	nt	nt	nt	nt
C[C@@H]1CN([C@H](C)CO)C(=O)c2cccc(NS(=O)(=O)c3ccccc3)c2O[C@H]1CN(C)C	101	109	181	100	101	99	nt	nt	nt	nt	nt	nt
O=C(NN=C1CCCC1)c1cc(Cl)cc(Cl)c1O	103	110	195	86	98	107	nt	nt	nt	nt	nt	nt
COc1cc(/C=C2\CC/C(=C\c3cc(OC)c(OC)c(OC)c3)C2=O)cc(OC)c1OC	104	103	212	98	98	104	nt	nt	nt	nt	nt	nt
O=c1[nH]c(-c2ccc(Cl)cc2)cs1	81	84	382	120	94	63	104	112	99	102	105	0.1
Cc1ccc(C(=O)c2c3ccccc3[n+]([O-])n2CCC(=O)O)cc1	103	95	354	107	102	98	nt	nt	nt	nt	nt	nt
CC(OC(=O)c1nsc(Cl)c1Cl)C(=O)NC1CCCCC1 (configuration not stated)	94	99	188	89	92	104	nt	nt	nt	nt	nt	nt
Cc1ccc(S(=O)(=O)O/N=C2\CCCc3ccccc32)cc1	105	111	580	102	102	101	nt	nt	nt	nt	nt	nt
COCc1cc(=O)[nH]c(-c2ccccc2OC(F)(F)F)n1	104	96	660	103	97	95	nt	nt	nt	nt	nt	nt
COc1ccc2c(c1)CC[C@@H]1[C@@H]2CC[C@]2(C)[C@@H](C(=O)O)C[C@@H]12	78	64	272	167*	94	93	116	110	90	88	88	nt
CC1Cc2ccccc2N1C(=O)CSc1nccc(=O)[nH]1 (configuration not stated)	87	80	370	91	98	96	nt	nt	nt	nt	nt	nt
Cc1[nH]c2ccccc2c1C(=O)C(=O)N1CCN(c2ccccc2)CC1	107	102	578	97	108	104	nt	nt	nt	nt	nt	nt
SMILES	AGP1-GFP MLPCN	CIT2 TOR yeast	T cell modulator	LAP4-GFP MLPCN	MEP2-GFP yeast	RPL19A TOR yeast	LAP4 cherry2	MEP2 cherry2	RPL19A GFP CP2	CIT2-GFP pick2	AGP1-GFP pick2	s288c autofluor
CCCCN(C)C1=CC2=CC(=C(C#N)C#N)CCC2CC1 (configuration not stated)	123	207*	576	190*	335*	126	489*	821*	152	619*	133	nt
Cc1cc(C)c2[nH]c(C)c(CN3CCCCCC3)c(=O)c2c1	102	100	18	97	101	102	nt	nt	nt	nt	nt	nt
Cc1ccc(NC(=O)c2cc(N3C(=O)C=CC3=O)ccc2Cl)cc1C	100	66	257	115	91	70	156*	168*	78	106	88	1.3
O=C(CN1CCN(Cc2ccccc2)CC1)Nc1ccc(Cl)cc1	90	98	0	87	85	90	nt	nt	nt	nt	nt	nt
O=C(CC1OCC2CCCN2C1=O)Nc1ccc([N+](=O)[O-])cc1 (configuration not stated)	99	103	318	94	100	100	nt	nt	nt	nt	nt	nt
Cc1n[nH]c(=O)c2c(NC(=O)CSc3nc4ccccc4c(=O)n3CCCOC(C)C)oc(C)c12	110	98	179	98	101	97	nt	nt	nt	nt	nt	nt
COC(=O)CCC(=O)OC1(C)C(=O)C2=COC(c3ccc(OC)cc3)=CC2=C(Br)C1=O (configuration not stated)	18	49	497	127	79	39*	151*	129	72	108	43	2.2
CCc1nc2ccccc2c(=O)n1NC(=O)c1c(O)c2cccc3c2n(c1=O)CCC3	58	81	234	93	83	57	114	129	64*	122	39	2.2

Screening results as filed in PubChem.
